Test results reported in ChEMBL document CHEMBL1154950, “Biochemical analysis of cellular target of S-trityl-L-cysteine derivatives using affinity matrix” (Bioorg Med Chem Lett, 2010).
Calls of active or inactive are those of the source. No cut-off for these calls is given here.

Experiments:
Type in all cases: cell-based
Conditions in all cases: HCT-116
[1] = biological target: T1, Kinesin-like protein KIF11 (Homo sapiens) (UniProt P52732); assay: Competitive inhibition of affinity bead (R)-2-Amino-N-{2-[2-(2-amino-ethoxy)-ethoxy]-ethyl}-3-[(4-methoxy-phenyl)-diphenyl-methylsulfanyl]-propionamide binding to KSP in human HCT116 cells at 10 umol/L pretreated for 3 hrs by Western blot analysis
T1 sequence (whole entry): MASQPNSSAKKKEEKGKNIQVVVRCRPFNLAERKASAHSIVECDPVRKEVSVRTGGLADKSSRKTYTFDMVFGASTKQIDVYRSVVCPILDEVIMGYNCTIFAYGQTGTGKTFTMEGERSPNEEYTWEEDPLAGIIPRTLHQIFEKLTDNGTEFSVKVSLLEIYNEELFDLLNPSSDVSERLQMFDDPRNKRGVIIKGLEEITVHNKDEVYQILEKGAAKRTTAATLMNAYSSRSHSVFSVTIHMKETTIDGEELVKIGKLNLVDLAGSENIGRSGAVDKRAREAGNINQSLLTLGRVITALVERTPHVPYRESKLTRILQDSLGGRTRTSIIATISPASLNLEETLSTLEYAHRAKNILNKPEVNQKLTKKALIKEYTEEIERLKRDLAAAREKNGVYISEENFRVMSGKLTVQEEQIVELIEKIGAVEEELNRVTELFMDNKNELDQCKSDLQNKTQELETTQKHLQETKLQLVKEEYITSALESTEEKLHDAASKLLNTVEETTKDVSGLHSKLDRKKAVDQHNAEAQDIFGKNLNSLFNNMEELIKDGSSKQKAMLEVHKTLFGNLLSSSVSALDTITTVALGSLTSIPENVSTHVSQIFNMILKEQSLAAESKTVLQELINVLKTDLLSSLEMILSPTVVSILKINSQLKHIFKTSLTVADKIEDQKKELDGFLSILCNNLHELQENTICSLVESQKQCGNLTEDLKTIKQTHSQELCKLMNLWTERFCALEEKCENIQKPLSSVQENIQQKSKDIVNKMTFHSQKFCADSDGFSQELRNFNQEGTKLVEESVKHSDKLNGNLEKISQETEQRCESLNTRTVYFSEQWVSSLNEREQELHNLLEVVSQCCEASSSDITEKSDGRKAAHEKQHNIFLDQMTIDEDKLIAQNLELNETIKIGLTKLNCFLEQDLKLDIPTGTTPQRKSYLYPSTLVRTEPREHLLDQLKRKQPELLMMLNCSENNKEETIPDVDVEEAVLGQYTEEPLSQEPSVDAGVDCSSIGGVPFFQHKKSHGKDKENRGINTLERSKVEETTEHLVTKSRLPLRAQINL

[2] = biological target: T1, Kinesin-like protein KIF11 (Homo sapiens); assay: Inhibition of affinity bead (R)-2-Amino-N-{2-[2-(2-amino-ethoxy)-ethoxy]-ethyl}-3-[(4-methoxy-phenyl)-diphenyl-methylsulfanyl]-propionamide binding to KSP in human HCT116 cells pretreated for 3 hrs by Western blot analysis
[3] = biological target: T1, Kinesin-like protein KIF11 (Homo sapiens); assay: Displacement of affinity bead (R)-2-Amino-N-{2-[2-(2-amino-ethoxy)-ethoxy]-ethyl}-3-[(4-methoxy-phenyl)-diphenyl-methylsulfanyl]-propionamide from KSP in human HCT116 cells after 2 hrs by Western blot analysis
Procedure, shortened: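 This is a cell-free competition assay. Drug-immobilized or ethanolamine control beads were washed and resuspended in binding buffer containing DMSO or compound in DMSO. They were rotated for 2 h at 4 °C with 50 mg/mL BSA and 8 mg/mL HCT116 cytoplasmic extract (freeze–thaw lysate). Beads were washed three times, and KSP on the beads and in the supernatant was assessed by anti-KSP Western blot.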

[4] = biological target: T1, Kinesin-like protein KIF11 (Homo sapiens); assay: Competitive inhibition of affinity bead (R)-2-Amino-N-{2-[2-(2-amino-ethoxy)-ethoxy]-ethyl}-3-[(4-methoxy-phenyl)-diphenyl-methylsulfanyl]-propionamide binding to KSP in human HCT116 cells at >30 umol/L pretreated for 3 hrs by Western blot analysis

| Activity [1] | Activity [4] | Compound | inhibition [2] | Activity [3] |
| --- | --- | --- | --- | --- |
| Active | – | CC1(C)CC(=O)C2=C(C1)NC(=S)NC2c1cccc(O)c1 (stereo not drawn) | – | – |
| Active | – | N[C@@H](CSC(c1ccccc1)(c1ccccc1)c1ccc(C(F)(F)F)cc1)C(=O)O | Active | Dose-dependent effect |
| – | – | N[C@@H](CSC(c1ccccc1)c1ccccc1)C(=O)O | inactive | inactive |
| inactive | Active | NS(=O)(=O)Nc1ccc(-c2ccc(C(F)(F)F)cn2)cc1 | – | – |
